Sampled rows, rich in hits. Any-hit rate of the full collection: about 1.1%.
Cneo AK release: Cryptococcus neoformans cell lysis inducers, primary screen, AK release luminescence, single concentration; C. neoformans lysis, adenylate kinase release luminescence, 4 h; normalised: neutral wells 0, clomiphene wells 100; lysis activity, % at 15 µM; actives 0.2% (n = 360,000);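 active = mean lysis activity across replicates of at least 80%, whatever share of replicates individually reach that level; inactive = mean lysis activity below 80%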
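Assay system: C. neoformans cells. Amount: yeast cell density of 5 × 10^6 cells/mL. Technique: AK luminescence. Buffer or medium: YPD. Times: static 4 h at 37 °C with compound, 1 h detection. Dosing: single-point compound dose. Read-out: lysis from increased AK signal.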
PglD inh: C. jejuni PglD acetyltransferase inhibitors, primary screen, biochemical, DTNB colorimetric, single point | UDP-N-acetylbacillosamine N-acetyltransferase PglD (Campylobacter jejuni) | purified PglD enzyme, DTNB colorimetric CoA detection | inhibition, % at 12.5 µM | actives 0.098% (n = 360,000); in the data active = inhibition above about 16%, passing the limit was not always enough
CAL PDZ FP-1: CAL PDZ peptide-binding inhibitors, primary screen, biochemical, fluorescence polarization, Cer-tagged CAL PDZ, HTS; purified CAL PDZ, TMR-peptide fluorescence polarization, 1 h; inhibition, % at 20 µM; actives 0.02% (n = 330,000); AID 504414, 2011;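 active = highest replicate inhibition of at least 40%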;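 note: plate controls were DMSO neutral control wells for no effect and unlabeled competitor peptide control wells for full effect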
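Material: tagged CAL PDZ domain; buffer or medium: 25 mM sodium phosphate pH 7.4, 150 mM NaCl, TCEP, IgG, Thesit; compound dosing: single point, 20 µM; schedule: 1 h incubation at room temperature before polarization reading; measured by: FP readout, S and P plane fluorescence; read-out basis: percent inhibition from loss of millipolarization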
CAL PDZ FP-2: untagged CAL PDZ binding inhibitors, primary screen, biochemical, fluorescence polarization, HTS; Golgi-associated PDZ and coiled-coil motif-containing protein (Homo sapiens), Q9HD26; purified CAL PDZ, TMR-peptide fluorescence polarization, 1 h; inhibition, % at 24.9 µM; actives 0.92% (n = 300,000); AID 602252, 2012;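 active = mean inhibition of at least 30% with at least half of replicates also reaching 30%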;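 note: 0% = DMSO neutral control and 100% = excess unlabeled competitor peptide PRC23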
miR122 inh: miR-122 Renilla sensor signal increase in Huh7, primary screen, miR-122 inhibitor project, cell-based, single point, plate reader. actives 0.3% (n = 340,000). Huh7 miR-122 Renilla luciferase sensor, 48 h; neutral wells = 0, positive control = 100. activation (reporter increase), % at 12.5 µM;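 active = mean replicate activation score at least 90 and every replicate individually at or above 90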;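 note: higher luciferase means less miR-122 activity so hits act as miR-122 inhibitors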
* hit, by the source's call; / = no result shown; + = active, no number; [ ] = another dose, or the depositor's remark.

SMILES | Cneo AK release | PglD inh | CAL PDZ FP-1 | CAL PDZ FP-2 | miR122 inh
CC(C)CC#Cc1cnc2c(c1)C(=O)N([C@H](C)CO)C[C@@H](C)[C@H](CN(C)C(=O)Nc1ccccc1F)O2 | 5 | -3 | / | / | 2[16.7 µM]
COCC#Cc1cnc2c(c1)C(=O)N([C@H](C)CO)C[C@@H](C)[C@@H](CN(C)C(=O)Nc1ccc(OC)cc1)O2 | 97* | -4 | / | / | 11[16.7 µM]
O=C(Nc1sc2c(c1CN1CCOCC1)CCC2)c1ccc(F)cc1 | 3 | 1 | -2 | -2 | 0
Cc1ccc(NC(=O)CN(C)C(=O)c2ccc3[nH]c4c(c3c2)CC(C)CC4)cc1 (stereo unspecified) | -2 | -6 | 0 | 74* | 8
O=C(C[C@@H]1C[C@@H]2c3cc(NC(=O)C4CCC4)ccc3O[C@@H]2[C@@H](CO)O1)NCc1cccnc1 | -1 | 2 | / | / | 4[16.7 µM]
CCCCn1c(N)c(N(C)C(=O)C2CCCC2)c(=O)[nH]c1=O | 0 | -3 | 0 | 43* | 3
Cn1cnc(S(=O)(=O)N2C[C@@H](O)COC[C@@H]3O[C@@H](CC(=O)NC4CCCC4)CC[C@H]32)c1 | -2 | 5 | / | / | 1[16.7 µM]
C[C@H](O)C#Cc1ccc2c(c1)O[C@H](CN(C)Cc1ccncc1)[C@H](C)CN([C@H](C)CO)S2(=O)=O | 95* | 1 | / | / | 22[16.7 µM]
CNC[C@@H]1OCCCC[C@H](C)Oc2ccc(NC(=O)Nc3ccc(F)cc3)cc2C(=O)N([C@@H](C)CO)C[C@H]1C | 101* | 1 | / | / | 11[16.7 µM]
CC(=O)N(C)C[C@@H]1Oc2ncc(C#Cc3ccccn3)cc2C(=O)N([C@H](C)CO)C[C@@H]1C | 0 | -2 | / | / | 20[16.7 µM]
Cc1ccc(S(=O)(=O)N[C@@H]2CC[C@H](CC(=O)NCc3ccc(Cl)c(Cl)c3)O[C@H]2CO)cc1 | 4 | 0 | / | / | /
C[C@@H]1CCCCO[C@@H](CN(C)CC2CCCCC2)[C@H](C)CN([C@H](C)CO)C(=O)c2cc(NC(=O)CCC(F)(F)F)ccc2O1 | -3 | 0 | / | / | -5[16.7 µM]
O=C(O)C1CC=CCC1C(=O)NC12CC3CC(CC(C3)C1)C2 (stereo unspecified) | 5 | -1 | 0 | 67* | 9
CCN1C(=O)CS/C1=N\S(=O)(=O)c1ccc(Cl)cc1 | 6 | -6 | 64* | -2 | -7
COc1ccc(NS(=O)(=O)c2cc(NC(=O)c3ccc(=O)[nH]c3)ccc2N2CCCC2)cc1 | -1 | -4 | -1 | -4 | 155*
CCCNC(=O)N[C@@H]1CC[C@H](CCn2cc(C3CC3)nn2)O[C@H]1CO | 57 | 1 | / | / | /
CC(C)c1onc(C(=O)N2CCN(Cc3ccccc3)CC2)c1[N+](=O)[O-] | 1 | 0 | -1 | / | /
CC(=O)N(C)C[C@H]1Oc2cc(C3=CCCC3)ccc2S(=O)(=O)N([C@@H](C)CO)C[C@H]1C | 15 | -1 | / | / | -25[16.7 µM]
O=C(N/N=C/c1cc(Br)ccc1O)c1ccncc1 | 0 | 3 | / | 113* | 2
O=C(NNC(=S)NC1CCCCC1)c1ccc2c(c1)OCO2 | -3 | -136 | -2 | -5 | 106*
COc1ccc(C(=O)NCC(=O)OCC(=O)N2CC(C)OC(C)C2)cc1OC (stereo unspecified) | 3 | 1 | 0 | -3 | -1
CC(=O)Nc1ccc(S(=O)(=O)NCCC(=O)Nc2cccc(Cl)c2)cc1 | 1 | 2 | -3 | -10 | -2
O=C(Cn1ncc(N2CCOCC2)c(Cl)c1=O)c1ccc(Cl)cc1 | / | / | 0 | 34* | 5
N/C(=N\c1nc(CSc2ccccn2)cc(=O)[nH]1)Nc1ccc(Cl)cc1Cl | 1 | -3 | 0 | 78* | -15
C[C@@H]1CCCCO[C@H](CN(C)C(=O)C2CCCCC2)[C@H](C)CN([C@H](C)CO)C(=O)c2cc(NC(=O)c3ccncc3)ccc2O1 | -1 | -4 | / | / | -4[16.7 µM]
COc1cc(/C=N/NC(=O)c2ccc(CN3C(=O)c4cccc5cccc3c45)cc2)cc(OC)c1O | 7 | -4 | 6 | 50* | 32
COCC1CCN(C(=O)c2ccc3oc(CCCc4ccccc4)nc3c2)C1 (stereo unspecified) | -39 | 3 | + | -3 | 1

Source: PubChem
